IC50 data for three compounds are collected here from ChEMBL document CHEMBL5257107 (Bioorg Med Chem Lett, 2023).

The data set in a line: Cytotoxicity against human IMR-32 cells assessed as reduction in cell viability measured after 24 hrs by celltiter-glo-based assay. It counts as toxicity. In a few lines: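 Human IMR32 neuroblastoma cells were exposed to compound for 24 h. Viability was then read by CellTiter-Glo luminescence.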
In general terms: Cellular ATP, detected with luciferase, serves as a proxy for viable cell number.
Broadly, the IC50 is the concentration at which inhibition is half-maximal. Consider `CC(C)CN[C@H]1CS(=O)(=O)C[C@@H]1C(=O)Nc1ccc(Cl)c(Cl)c1`, for which the IC50 at 24 h was > 20 µM.

For the compound `O=C(O)CCCN[C@H]1CS(=O)(=O)C[C@@H]1S(=O)(=O)c1ccc(Cl)c(Cl)c1`, the IC50 at 24 h was > 20 µM.

For the compound `O=C(O)CCCCCN[C@H]1CS(=O)(=O)C[C@@H]1S(=O)(=O)c1ccc(Cl)c(Cl)c1`, the IC50 at 24 h is > 20 µM.
